Measured values taken from ChEMBL document CHEMBL3102858, “Anti-hepatitis C virus dinorditerpenes from the roots of Flueggea virosa” (J Nat Prod, 2014).

Assays:
[1] = Cytotoxicity against human Huh7.5 cells after 72 hrs; format: cell-based; details: Huh-7, 72 h
How it was run: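 Huh7.5 cells, derived from human hepatoma Huh7, were grown in DMEM with 10% heat-inactivated FBS and 1% nonessential amino acids. They were preseeded at 1 × 10^4 cells/well for 24 h, then given serial compound concentrations. Viable cells were measured after 72 h with the CellTiter 96 Aqueous One Solution kit. IC50 is the concentration inhibiting cell growth by 50%.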

[2] = Therapeutic index, ratio of IC50 for human Huh7.5 cells to EC50 for HCV; format: cell-based, Huh-7; details: read-out: Ratio IC50/EC50
How it was run: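 TI was calculated as IC50/EC50. IC50 came from the 72 h Huh7.5 viability assay and EC50 from the 72 h JC1-Luc2A HCVcc luciferase infection assay.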

Hepatitis C virus = experiment: Antiviral activity against HCV expressing JC1-Luc2A infected in Huh7.5 cells assessed as inhibition of viral infection after 72 hrs by luciferase reporter gene assay; format: functional, organism-based, Hepacivirus hominis; details: Huh7.5, 72 h
How it was run: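 Huh7.5 cells were preseeded at 1 × 10^4 cells/well for 24 h, then exposed to JC1-Luc2A reporter HCV (0.1 MOI) for 4 h. The inoculum was removed and the cells washed three times. Fresh medium with compounds was added. After 72 h, luciferase activity was read in cell lysates (Bright-Glo). EC50 is the concentration inhibiting HCVcc infection by 50%.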

SMILES	EC50 (Hepatitis C virus)	IC50 [1]	selectivity ratio [2]
Cc1cc2c(cc1O)[C@]1(C)CC[C@H](O)C(C)(C)[C@H]1C=C2	5.6 µM	54.9 µM	9.8
Cc1cc2c(cc1O)[C@]1(C)CC[C@H](O)C(C)(C)[C@H]1CC2	12 µM	54.3 µM	4.5
Cc1cc2c(cc1O)[C@]1(C)CCC(=O)C(C)(C)[C@H]1C=C2	25.5 µM	86.5 µM	3.4
Cc1cc2c(cc1O)[C@]1(C)CCC(=O)C(C)(C)[C@H]1[C@H](O)C2	52.8 µM	292 µM	5.5
C=CCc1ccc(O)c(-c2ccc(O)c(CC=C)c2)c1 [HONOKIOL]	9.4 µM	–	6.2
C=Cc1c(C)c(O)cc2c1CC[C@@H]1C(C)(C)[C@H](O)CC[C@@]21C [SPRUCEANOL]	5 µM	52.4 µM	10.5

Second part, led by results:

EC50 (Hepatitis C virus)	SMILES	IC50 [1]	selectivity ratio [2]
52.7 µM	C=C[C@]1(C)C=C2CC[C@H]3C(C)(C)[C@H](O)CC[C@]3(C)[C@H]2C[C@@H]1O	167 µM	3.2
24.9 µM	COc1cc2c(cc1C)C=C[C@@H]1C(C)(C)[C@H](O)CC[C@@]21C	70 µM	2.8
27.4 µM	COc1cc2c(cc1CO)C=C[C@@H]1C(C)(C)[C@H](O)CC[C@@]21C	125 µM	4.6
30.5 µM	COc1cc2c(cc1CO)C=C[C@@H]1C(C)(C)[C@@H](O)CC[C@@]21C	151 µM	4.9
47.3 µM	COc1cc2c(cc1C)C=C[C@@H]1C(C)(C)C(=O)CC[C@@]21C	81.8 µM	1.7
7.5 µM	COc1cc2c(cc1C)[C@H]1C[C@@H]3C(C)(C)[C@H](O)CC[C@@]23CO1	419 µM	55.9
6.6 µM	COc1cc2c(cc1C)CC[C@@H]1C(C)(C)[C@@]3(O)CC[C@@]21CO3	297 µM	45
